pKi: −log10 of the molar value.
Legend:
[1] = target: T1, 5-hydroxytryptamine receptor 1A (Rattus norvegicus, UniProt P19327); assay: In vitro affinity at 5-hydroxytryptamine 1A receptor of rat hippocampus by [3H]8-OH-DPAT displacement.; assay type: tissue-based
T1 sequence (P19327 whole entry): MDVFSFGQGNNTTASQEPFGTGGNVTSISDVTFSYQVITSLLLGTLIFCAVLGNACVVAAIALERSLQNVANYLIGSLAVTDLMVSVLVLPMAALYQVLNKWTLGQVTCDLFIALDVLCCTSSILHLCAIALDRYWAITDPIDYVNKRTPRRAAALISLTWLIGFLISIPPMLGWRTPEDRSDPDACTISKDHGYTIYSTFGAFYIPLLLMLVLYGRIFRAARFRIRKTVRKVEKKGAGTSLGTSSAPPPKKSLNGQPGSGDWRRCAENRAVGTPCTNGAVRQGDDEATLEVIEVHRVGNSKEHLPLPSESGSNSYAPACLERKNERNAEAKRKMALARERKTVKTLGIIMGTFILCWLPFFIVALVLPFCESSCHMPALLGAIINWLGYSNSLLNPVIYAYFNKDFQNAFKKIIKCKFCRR
How it was run: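 Incubation in 50 mM Tris–HCl pH 7.4 containing 2.0 mM CaCl2, 1.0 mM MgCl2, 1.0 mM MnCl2 and 5.7 mM ascorbic acid, 45 min at 37 °C. Nonspecific binding defined with 100 μM 5-HT·HCl. Otherwise run as in an earlier report.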

[2] = target: T2, D(1A) dopamine receptor (Rattus norvegicus, UniProt P18901); assay: In vitro affinity at Dopamine receptor D1 of rat striatum by [3H]SCH-23390 displacement.; assay type: tissue-based
[3] = target: T3, D(2) dopamine receptor (Homo sapiens, UniProt P14416); assay: In vitro affinity at human cloned Dopamine receptor D2A by [3H]-raclopride displacement.
[4] = tested on: Rattus norvegicus; assay: In vivo effect on 5-hydroxytryptophan (5-HTP) accumulation following decarboxylase inhibition was investigated on striatum of reserpine-pretreated rats.; assay type: functional
How it was run: (§1)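 Rats pretreated with reserpine (5 mg/kg sc) 18–20 h before. Single sc doses of test agent in saline, sometimes with a few drops of glacial HOAc. Decarboxylase then blocked with NSD1015 (117 mg/kg sc). DOPA and 5-HTP measured in dissected brain regions by HPLC with electrochemical detection. Values given as percent of saline controls, n = 2–4. Statistics by one-way ANOVA with Fisher's PLSD.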

[5] = tested on: Rattus norvegicus; assay: In vivo effect on 5-hydroxytryptophan (5-HTP) accumulation following decarboxylase inhibition was tested on limbic forebrain of reserpine-pretreated rats.; assay type: functional, Limbic system; how it was run: as §1
[6] = tested on: Rattus norvegicus; assay: In vivo effects of single doses on dihydroxyphenylalanine (DOPA) accumulation following decarboxylase inhibition was investigated on limbic forebrain of reserpine-pretreated rats.; assay type: functional, Limbic system; how it was run: as §1
[7] = tested on: Rattus norvegicus; assay: In vivo effects on 5-hydroxytryptophan (5-HTP) accumulation following decarboxylase inhibition was tested on cortex of reserpine-pretreated rats.; assay type: functional; how it was run: as §1
[8] = tested on: Rattus norvegicus; assay: In vivo effects on dihydroxyphenylalanine (DOPA) accumulation following decarboxylase inhibition was tested on cortex of reserpine-pretreated rats; assay type: functional; how it was run: as §1
[9] = tested on: Rattus norvegicus; assay: In vivo effects on dihydroxyphenylalanine (DOPA) accumulation following decarboxylase inhibition was tested on striatum of reserpine-pretreated rats.; assay type: functional; how it was run: as §1
[10] = target: T3, D(2) dopamine receptor; assay: In vitro affinity at human cloned Dopamine receptor D2A by [3H]raclopride displacement.
[11] = target: T2, D(1A) dopamine receptor; assay: In vitro affinity at Dopamine receptor D1 of rat striatum by [3H]SCH-23,390 displacement.; assay type: tissue-based
[12] = tested on: Rattus norvegicus; assay: In vivo effect on dihydroxyphenylalanine (DOPA) accumulation following decarboxylase inhibition was tested on cortex of reserpine-pretreated rats; assay type: functional; how it was run: as §1
[13] = tested on: Rattus norvegicus; assay: In vivo effect on dihydroxyphenylalanine (DOPA) accumulation following decarboxylase inhibition was tested on striatum of reserpine-pretreated rats.; assay type: functional; how it was run: as §1

T3 sequence (P14416 whole entry): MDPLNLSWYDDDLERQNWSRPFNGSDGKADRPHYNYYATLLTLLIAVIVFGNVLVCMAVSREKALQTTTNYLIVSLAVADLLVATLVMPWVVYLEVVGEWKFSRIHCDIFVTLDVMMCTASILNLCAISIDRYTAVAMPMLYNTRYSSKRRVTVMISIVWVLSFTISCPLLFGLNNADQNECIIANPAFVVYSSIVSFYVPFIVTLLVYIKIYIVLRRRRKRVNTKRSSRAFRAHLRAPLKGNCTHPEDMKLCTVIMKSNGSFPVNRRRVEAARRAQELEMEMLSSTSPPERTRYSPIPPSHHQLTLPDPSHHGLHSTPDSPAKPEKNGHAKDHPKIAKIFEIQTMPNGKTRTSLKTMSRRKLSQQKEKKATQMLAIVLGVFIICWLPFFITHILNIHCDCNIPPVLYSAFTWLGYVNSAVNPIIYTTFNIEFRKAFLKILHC
T2 sequence (P18901 whole entry): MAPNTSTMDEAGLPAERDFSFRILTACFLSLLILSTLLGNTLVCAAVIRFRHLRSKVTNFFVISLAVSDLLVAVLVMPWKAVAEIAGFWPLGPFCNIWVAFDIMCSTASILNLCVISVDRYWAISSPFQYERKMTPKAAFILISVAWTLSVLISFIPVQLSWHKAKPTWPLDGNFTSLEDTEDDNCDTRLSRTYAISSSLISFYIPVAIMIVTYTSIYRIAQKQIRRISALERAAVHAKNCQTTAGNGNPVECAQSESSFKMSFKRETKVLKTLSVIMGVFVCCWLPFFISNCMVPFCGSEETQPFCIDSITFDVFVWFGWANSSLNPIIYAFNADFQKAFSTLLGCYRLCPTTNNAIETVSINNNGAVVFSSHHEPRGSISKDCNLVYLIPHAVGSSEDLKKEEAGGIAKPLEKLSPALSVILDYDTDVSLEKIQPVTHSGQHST

Structure (SMILES) | pKi [1] | pKi [2] | pKi [3] | other results
CCc1ccc2c(c1O)-c1cccc3c1[C@@H](C2)N(C)CC3 | 8.04 | 6.11 | 5.69 | –
Cc1ccc2c(c1O)-c1cccc3c1[C@@H](C2)NCC3 | 8.49 | 4.62 | < 5.00 | Accumulation [4]: 47; Accumulation [5]: 37; Accumulation [6]: 85; Accumulation [7]: 40; Accumulation [8]: 93; Accumulation [9]: 78
COc1c(C)ccc2c1-c1cccc3c1[C@@H](C2)NCC3 | 7.90 | – | – | pKi [10]: 5.33; pKi [11]: < 5.30
CCCN1CCc2cccc3c2[C@H]1Cc1ccc(C)c(OC)c1-3 | 7.97 | < 5.70 | 6.62 | –
COc1c(-c2ccco2)ccc2c1-c1cccc3c1[C@@H](C2)N(C)CC3 | 6.00 | – | – | pKi [10]: 6.24; pKi [11]: 4.85
COc1c(C)ccc2c1-c1cccc3c1[C@@H](C2)N(Cc1ccccc1)CC3 | – | – | – | pKi [10]: < 5.30; pKi [11]: < 5.30
CN1CCc2cccc3c2[C@H]1Cc1ccc(-c2ccccc2)c(O)c1-3 | 5.96 | 5.03 | < 6.00 | –
CCCN1CCc2cccc3c2[C@H]1Cc1ccc(C)c(O)c1-3 | 7.91 | < 5.70 | 6.60 | Accumulation [4]: 104; Accumulation [5]: 104; Accumulation [6]: 81; Accumulation [7]: 102; Accumulation [8]: 116; Accumulation [9]: 72
CCCN1CCc2cccc3c2[C@H]1Cc1ccc(OS(=O)(=O)C(F)(F)F)c(OC)c1-3 | 5.48 | < 5.70 | 6.39 | –
COc1c(C(C)=O)ccc2c1-c1cccc3c1[C@@H](C2)N(C)CC3 | 6.82 | – | – | pKi [10]: 5.53; pKi [11]: 5.32
CC(=O)c1ccc2c(c1O)-c1cccc3c1[C@@H](C2)N(C)CC3 | – | 5.34 | 5.56 | –
CCc1ccc2c(c1OC)-c1cccc3c1[C@@H](C2)N(C)CC3 | 7.76 | 5.99 | 6.39 | –
C=Cc1ccc2c(c1OC)-c1cccc3c1[C@@H](C2)N(C)CC3 | 6.97 | – | – | pKi [10]: 5.76; pKi [11]: 5.84
COc1c(C)ccc2c1-c1cccc3c1[C@@H](C2)N(C)CC3 | 8.12 | 6.41 | 6.61 | –
COc1c(C)ccc2c1-c1cccc3c1[C@@H](C2)N(C(C)C)CC3 | 6.19 | < 5.30 | < 6.00 | –
Cc1ccc2c(c1O)-c1cccc3c1[C@@H](C2)N(Cc1ccccc1)CC3 | 6.11 | < 5.30 | < 6.00 | –
COc1c(OS(=O)(=O)C(F)(F)F)ccc2c1-c1cccc3c1[C@@H](C2)N(C)CC3 | 5.79 | < 5.70 | 5.98 | –
Cc1ccc2c(c1O)-c1cccc3c1[C@@H](C2)N(C(C)C)CC3 | 6.62 | < 5.00 | < 6.00 | –
Cc1ccc2c(c1O)-c1cccc3c1[C@@H](C2)N(C)CC3 | – | – | – | Accumulation [4]: 70; Accumulation [5]: 58; Accumulation [12]: 100; Accumulation [13]: 90; Accumulation [6]: 84; Accumulation [7]: 72

Source: ChEMBL document CHEMBL1129624, “10-substituted 11-oxygenated (R)-aporphines: synthesis, pharmacology, and modeling of 5-HT1A receptor interactions” (J Med Chem, 1996)
